Experimental data: paper PMC9636331 (Blood Advances, 2022)
Several values for one entry are separate records, joined by “and”; a condition that tells them apart may be missing. Identical values can stand only once. Entries after “also recorded” stand apart in the source; their conditions may differ.

Columns and labels:
[1] = system: PNH patients with active hemolysis; assay: Serum LDH levels, phase 2 study of iptacopan monotherapy; type: in vivo, human; details: cohort 2 (50/200 mg bid), until week 12
How it was run: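 Primary endpoint: serum LDH reduction ≥60% from baseline, or LDH below ULN, at any time up to week 12. Baseline was the mean of the last 3 screening values before randomization. If LDH had not fallen ≥40% by day 15, the dose was to be raised from day 17, and raised further for cohort 1 at day 29, with a maximum of 200 mg twice daily.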

[2] = system: PNH patients with active hemolysis; assay: Hb and other markers of hemolysis; type: in vivo, human
How it was run: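 Secondary hemolysis markers (total and free Hb, bilirubin, reticulocyte count, RBC count, haptoglobin) were measured in PNH patients over 12 weeks of twice-daily test compound. Dosing was 25 mg for 4 weeks then 100 mg (cohort 1), or 50 mg then 200 mg (cohort 2). Baseline for each variable was the mean of all pretreatment values.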

PNH-type RBCs = assay: Flow cytometry of PNH-type RBCs and C3 fragment deposition on RBCs; type: in vivo, human
[3] = system: PNH patients with active hemolysis; assay: Safety and tolerability; type: in vivo, human
[4] = Plasma pharmacokinetics of iptacopan; type: in vivo, human
How it was run: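 Plasma samples were taken predose on days 2, 15, 29 and 57, and at 0.25, 1, 2, 4 and 6 h post-dose on days 29 and 57. Doses were 25/50 mg twice daily for 4 weeks, then 100/200 mg twice daily. Assay was validated LC-MS/MS, LLOQ approximately 1 ng/mL. Cmax, AUC, Ctrough and Tmax were derived noncompartmentally.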

[5] = system: complement alternative pathway; assay: Wieslab complement assay; type: in vivo, human; details: 200 mg twice daily; data not shown
How it was run: (§1)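 Adult PNH patients, randomized 1:1, took the test compound 25 mg twice daily for 4 weeks then 100 mg twice daily (cohort 1), or 50 mg then 200 mg twice daily (cohort 2). Alternative-pathway target engagement was measured as circulating fragment Bb and by Wieslab assay. Sigmoid Emax models related both to individual steady-state Ctrough at baseline and after 4 weeks at each dose (days 29, 57).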

fragment Bb = assay: Circulating fragment of factor B; type: in vivo, human; details: after the first dose of 25 mg twice daily or higher
How it was run: as §1

[6] = ref data on file, cited from earlier work
[7] = system: PNH patients with persistent hemolysis despite ongoing treatment with eculizumab; details: add-on to eculizumab, week 13; cited from earlier work
[8] = until data cutoff, listed as iptacopan
[9] = nonclinical and phase 1 studies

## CCO[C@H]1CCN(Cc2c(OC)cc(C)c3[nH]ccc23)[C@H](c2ccc(C(=O)O)cc2)C1 [Iptacopan]
[1]
  LDH levels maintained by all patients: < 1.5 × ULN
[2]; week 12, both cohorts
  Patients with Hb levels above 120 g/L: 5
[2]; week 12, cohort 1
  Patients achieving reticulocyte count ≤150 × 10^9/L, number: 4
  Patients achieving reticulocyte count ≤150 × 10^9/L, percent: 66.7%
  Patients with Hb levels above 120 g/L: 3
[2]; week 12, cohort 1, baseline 32.4
  Mean bilirubin level: 11.7 µmol/L
[2]; week 12, cohort 1, baseline 88.5
  Mean Hb level: 115.2 g/L
[2]; week 12, cohort 1, baseline 217.6
  Mean reticulocyte count: 1.308e+11 L⁻¹
[2]; week 12, cohort 2
  Patients achieving reticulocyte count ≤150 × 10^9/L, number: 4
  Patients achieving reticulocyte count ≤150 × 10^9/L, percent: 100%
  Patients with Hb levels above 120 g/L: 2
[2]; week 12, cohort 2, baseline 35.3
  Mean bilirubin level: 14.8 µmol/L
[2]; week 12, cohort 2, baseline 76.9
  Mean Hb level: 109.0 g/L
[2]; week 12, cohort 2, baseline 211.1
  Mean reticulocyte count: 1.048e+11 L⁻¹
PNH-type RBCs; Week 12, 25 mg/100 mg (cohort 1), baseline 33.6
  Clone size (PNH red blood cells, type II+III) (%), mean, Raw: 82.9%
PNH-type RBCs; Week 12, 50 mg/200 mg (cohort 2), baseline 49.1
  Clone size (PNH red blood cells, type II+III) (%), mean, Raw: 91.1%
PNH-type RBCs; both cohorts
  Effect on C3d deposition on RBC: near-total abrogation of C3d deposition on RBC
[3]; 25 mg/100 mg, n = 7
  AE by preferred term: Abdominal discomfort: 2 (28.6) n (%)
  AE by preferred term: Blood alkaline phosphatase increased: 1 (14.3) n (%)
  AE by preferred term: Cough: 2 (28.6) n (%)
  AE by preferred term: Headache: 1 (14.3) n (%)
  AE by preferred term: Oropharyngeal pain: 2 (28.6) n (%)
  AE by preferred term: Pyrexia: 2 (28.6) n (%)
  AE by preferred term: Upper respiratory tract infection: 2 (28.6) n (%)
  AEs leading to discontinuation of study treatment, number of events (nE): 0
  AEs leading to discontinuation of study treatment, number of patients: 0 nS (%)
  AEs of mild intensity, number of events (nE): 29
  AEs of mild intensity, number of patients: 4 (57.1) nS (%)
  AEs of moderate intensity, number of events (nE): 2
  AEs of moderate intensity, number of patients: 1 (14.3) nS (%)
  AEs of severe/serious intensity, number of events (nE): 0
  AEs of severe/serious intensity, number of patients: 0 nS (%)
  Study drug-related AEs leading to discontinuation of study treatment, number of events (nE): 0
  Study drug-related AEs leading to discontinuation of study treatment, number of patients: 0 nS (%)
  Study drug-related AEs, number of events (nE): 6
  Study drug-related AEs, number of patients: 1 (14.3) nS (%)
  Total AEs, number of events (nE): 31
  Total AEs, number of patients: 4 (57.1) nS (%)
[3]; 50 mg/200 mg, n = 6
  AE by preferred term: Abdominal discomfort: 0 n (%)
  AE by preferred term: Blood alkaline phosphatase increased: 1 (16.7) n (%)
  AE by preferred term: Headache: 3 (50.0) n (%)
  AE by preferred term: Oropharyngeal pain: 0 n (%)
  AE by preferred term: Pyrexia: 0 n (%)
  AE by preferred term: Upper respiratory tract infection: 0 n (%)
  AEs leading to discontinuation of study treatment, number of events (nE): 1
  AEs leading to discontinuation of study treatment, number of patients: 1 (16.7) nS (%)
  AEs of mild intensity, number of events (nE): 6
  AEs of mild intensity, number of patients: 4 (66.7) nS (%)
  AEs of moderate intensity, number of events (nE): 1
  AEs of moderate intensity, number of patients: 1 (16.7) nS (%)
  AEs of severe/serious intensity, number of events (nE): 0
  AEs of severe/serious intensity, number of patients: 0 nS (%)
  Study drug-related AEs leading to discontinuation of study treatment, number of events (nE): 1
  Study drug-related AEs leading to discontinuation of study treatment, number of patients: 1 (16.7) nS (%)
  Study drug-related AEs, number of events (nE): 3
  Study drug-related AEs, number of patients: 3 (50.0) nS (%)
  Total AEs, number of events (nE): 7
  Total AEs, number of patients: 5 (83.3) nS (%)
[3]; 13 patients, until data cutoff
  Deaths: No deaths
  Tolerability: overall well-tolerated and safe
[3]; 13 patients, until data cutoff, listed as iptacopan
  Tolerability: safe and well-tolerated
[3]; Total, n = 13
  AE by preferred term: Abdominal discomfort: 2 (15.4) n (%)
  AE by preferred term: Blood alkaline phosphatase increased: 2 (15.4) n (%)
  AE by preferred term: Cough: 2 (15.4) n (%)
  AE by preferred term: Headache: 4 (30.8) n (%)
  AE by preferred term: Oropharyngeal pain: 2 (15.4) n (%)
  AE by preferred term: Pyrexia: 2 (15.4) n (%)
  AE by preferred term: Upper respiratory tract infection: 2 (15.4) n (%)
  AEs leading to discontinuation of study treatment, number of events (nE): 1
  AEs leading to discontinuation of study treatment, number of patients: 1 (7.7) nS (%)
  AEs of mild intensity, number of events (nE): 35
  AEs of mild intensity, number of patients: 8 (61.5) nS (%)
  AEs of moderate intensity, number of events (nE): 3
  AEs of moderate intensity, number of patients: 2 (15.4) nS (%)
  AEs of severe/serious intensity, number of events (nE): 0
  AEs of severe/serious intensity, number of patients: 0 nS (%)
  Study drug-related AEs leading to discontinuation of study treatment, number of events (nE): 1
  Study drug-related AEs leading to discontinuation of study treatment, number of patients: 1 (7.7) nS (%)
  Study drug-related AEs, number of events (nE): 9
  Study drug-related AEs, number of patients: 4 (30.8) nS (%)
  Total AEs, number of events (nE): 38
  Total AEs, number of patients: 9 nS (%) and 9 (69.2) nS (%)
[3]; Total, n = 13, listed as iptacopan
  Study drug-related AEs, number of patients: 4 nS (%)
[3]; in vivo
  Dose dependence of the AE profile of the 2 cohorts: no dose-dependent changes in the AE profile
[3]; until data cutoff
  Severe or serious AEs: no severe or serious AEs
[3]; [8]
  Breakthrough hemolysis: no breakthrough hemolysis was observed; also recorded: no thromboembolic events or breakthrough hemolysis were reported
  Severe or serious AEs: no severe or serious adverse events reported; also recorded: no serious nor severe AEs
[3]; until data cutoff, no prophylactic anticoagulation
  Thromboembolic events: No thromboembolic events were reported; also recorded: no thromboembolic events were observed; also recorded: no thromboembolic events or breakthrough hemolysis were reported
[4]; 25 to 200 mg twice daily
  Dose proportionality of exposure (AUClast and Cmax): underproportional in relationship to dose
[4]; doses of ≥50 mg twice daily, steady state
  Mean trough level exposures: ≥ 900 ng/mL
[4]; human, plasma, oral, 25 mg
  AUC(0-t): 6290 ng·h/mL
[4]; human, plasma, oral, 200 mg
  AUC(0-t): 19900 ng·h/mL
  Cmax: 4520 ng/mL
[5]
  Suppression of alternative pathway activity (Wieslab assay): near-maximal inhibition
Fragment Bb
  Bb levels: decreased rapidly
[6]; [9]
  Absorption: high absorption
  Clearance: moderate clearance
[6]
  Direct renal excretion (share of clearance): ~25%
  Ethnic sensitivity: no ethnic sensitivity
  Food effect: no food effect
  Terminal half-life in human plasma: approximately 20 hours
[7]
  Effect of iptacopan add-on on hemolysis and Hb levels: significant reductions in both intra- and extravascular hemolysis and transfusion-free improvements in Hb levels
